Source: ChEMBL document CHEMBL2429846, “Inhibition of monoamine oxidase by 3,4-dihydro-2(1H)-quinolinone derivatives” (Bioorg Med Chem Lett, 2013)

How the values were obtained:
[1] = biological target: T1, Amine oxidase [flavin-containing] A (Homo sapiens, UniProt P21397); assay: Inhibition of recombinant human MAO-A assessed as inhibition of kynuramine conversion to fluorescent metabolite 4-hydroxyquinoline after 20 mins by fluorescence spectrophotometry
T1 sequence (P21397 whole entry): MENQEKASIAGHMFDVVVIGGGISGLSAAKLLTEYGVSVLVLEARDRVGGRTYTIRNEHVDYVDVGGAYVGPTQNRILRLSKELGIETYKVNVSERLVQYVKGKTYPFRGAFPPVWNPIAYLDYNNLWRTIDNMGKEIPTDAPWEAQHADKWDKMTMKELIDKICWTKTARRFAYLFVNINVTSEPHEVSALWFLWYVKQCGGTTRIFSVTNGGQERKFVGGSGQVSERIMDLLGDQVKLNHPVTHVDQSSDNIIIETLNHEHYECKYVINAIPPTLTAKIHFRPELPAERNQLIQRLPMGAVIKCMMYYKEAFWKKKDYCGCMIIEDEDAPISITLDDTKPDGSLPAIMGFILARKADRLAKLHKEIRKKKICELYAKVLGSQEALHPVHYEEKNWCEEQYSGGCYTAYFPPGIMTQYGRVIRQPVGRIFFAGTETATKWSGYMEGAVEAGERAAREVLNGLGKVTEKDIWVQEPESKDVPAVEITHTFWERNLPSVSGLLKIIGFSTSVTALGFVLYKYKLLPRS
Outline: (§1)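 IC50 values were read from sigmoidal concentration–inhibition curves of enzyme activity plotted against log inhibitor concentration.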

Homo sapiens = species on record: Homo sapiens; assay: Selectivity index, ratio of IC50 for recombinant human MAO-A to IC50 for recombinant human MAO-B
Outline: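 The index was calculated as IC50(MAO-A)/IC50(MAO-B), giving selectivity for the MAO-B isoform.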

[2] = biological target: T2, Amine oxidase [flavin-containing] B (Homo sapiens, UniProt P27338); assay: Inhibition of recombinant human MAO-B assessed as inhibition of kynuramine conversion to fluorescent metabolite 4-hydroxyquinoline after 20 mins by fluorescence spectrophotometry; outline: as §1
T2 sequence (P27338 whole entry): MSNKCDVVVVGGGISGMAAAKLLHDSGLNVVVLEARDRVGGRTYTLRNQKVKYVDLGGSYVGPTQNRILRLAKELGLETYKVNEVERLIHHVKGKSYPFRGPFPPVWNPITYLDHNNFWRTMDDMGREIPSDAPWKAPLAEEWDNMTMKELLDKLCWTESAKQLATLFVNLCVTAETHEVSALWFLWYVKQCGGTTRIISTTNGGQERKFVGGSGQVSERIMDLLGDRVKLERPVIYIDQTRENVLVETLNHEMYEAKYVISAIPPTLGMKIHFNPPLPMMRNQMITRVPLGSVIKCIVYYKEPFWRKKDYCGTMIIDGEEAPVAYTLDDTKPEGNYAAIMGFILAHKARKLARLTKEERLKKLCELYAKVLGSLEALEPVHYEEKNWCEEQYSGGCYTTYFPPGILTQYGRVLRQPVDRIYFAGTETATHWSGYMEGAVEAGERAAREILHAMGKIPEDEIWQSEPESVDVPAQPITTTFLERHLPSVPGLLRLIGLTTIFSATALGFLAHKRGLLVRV

[3] = biological target: T1, Amine oxidase [flavin-containing] A; assay: Inhibition of recombinant human MAO-A assessed as inhibition of kynuramine conversion to fluorescent metabolite 4-hydroxyquinoline at 100 uM after 20 mins by fluorescence spectrophotometry
[4] = biological target: T2, Amine oxidase [flavin-containing] B; assay: Reversible inhibition of recombinant human MAO-B using kynuramine as substrate assessed as residual activity at 100 times IC50 preincubated for 30 mins followed by 100 fold dilution measured after 20 mins by fluorescence spectrophotometry relative to control
[5] = biological target: T2, Amine oxidase [flavin-containing] B; assay: Inhibition of recombinant human MAO-B assessed as inhibition of kynuramine conversion to fluorescent metabolite 4-hydroxyquinoline at 100 uM after 20 mins by fluorescence spectrophotometry

| Compound | IC50 [1] [µM] | Ratio IC50 (Homo sapiens) | IC50 [2] [µM] | inhibition (INH) [3] | Activity [4] [%] | inhibition (INH) [5] |
| --- | --- | --- | --- | --- | --- | --- |
| O=C1CCc2ccc(OCCCc3ccccc3)cc2N1 | 22.5 | 173 | 0.13 |  |  |  |
| O=C1CCc2cc(OCc3ccccc3)ccc2N1 | 25.3 | 6 | 4.01 |  |  |  |
| O=C1CCc2cc(OCc3cccc(Cl)c3)ccc2N1 | 50.6 | 82 | 0.62 |  |  |  |
| O=C1CCc2cc(O)ccc2N1 | 161 | 0.8 | 201 |  |  |  |
| O=C1CCc2cc(OCCCc3ccccc3)ccc2N1 | 19.7 | 69 | 0.284 |  |  |  |
| O=C1CCc2ccc(OCc3cccc(Cl)c3)cc2N1 |  |  |  | Not Active |  |  |
| O=C1CCc2ccc(OCc3cccc(Br)c3)cc2N1 | 7.98 |  |  |  | 36 |  |
| O=C1CCc2ccc(OCc3ccccc3)cc2N1 | 90.4 | 2380 | 0.038 |  |  |  |
| O=C1CCc2ccc(OCCc3ccccc3)cc2N1 | 53.7 | 281 | 0.191 |  |  |  |
| O=C1CCc2cc(OCCc3ccccc3)ccc2N1 | 22.5 | 10 | 2.33 |  |  |  |
| O=C1CCc2cc(OCc3cccc(Br)c3)ccc2N1 | 12.4 | 144 | 0.086 |  |  |  |
| O=C1CCc2ccc(O)cc2N1 | 183 |  |  |  |  | Not Active |
